# This is a sample that favours compounds with a hit; in the whole collection about 1.8% have one here.
# Cneo AK release: Cryptococcus neoformans lysis via adenylate kinase release | 360,000 compounds, 0.2% hits | lysis activity, % at 15 µM | C. neoformans lysis, adenylate kinase release luminescence, 4 h; normalised: neutral wells 0, clomiphene wells 100 | AID 651654;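 active means mean lysis activity across replicates of at least 80%, whatever share of replicates individually reach that level; inactive means mean lysis activity below 80%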
#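 Material: C. neoformans cells | Amount: Yeast cell density of 5 × 10^6 cells/mL | Medium: Fresh YPD growth medium | Dosing: Single dose | Times: Static 4 h at 37 °C with compound, 1 h detection | Detection: AK luminescence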
# Efflux pump inh: inhibitors of Candida antifungal efflux pumps expressed in yeast. S. cerevisiae Candida pump triplex, Nile Red efflux. inhibition, % at 10 µM. 330,000 compounds, 0.44% hits. AID 485275;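 active means plate passing quality check with inhibition over a set limit, or well fluorescence over plate mean plus 4 SD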;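 further: Nile Red retained in pooled yeast measured as flow cytometry median fluorescence; 0% = buffer negative control and 100% = Enniatin B positive control; higher means more Nile Red kept so more efflux inhibition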
# SUMO Mot1 rescue: inhibitors of SUMOylation pathway: yeast Mot1-301 growth rescue. S. cerevisiae Mot1-301 growth rescue, ATP luminescence, 38.5C; percent above DMSO median, 100 means doubled. growth rescue, % at 18.8 µM. 320,000 compounds, 1% hits. AID 2716;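 active means every valid replicate shows activation above 250% relative to neutral control wells; inactive means the rest, any valid replicate at or below 250%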;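 further: OY570 slx delta 5 strain wells were the positive control but not used for scaling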
# C2C12 statin: protects C2C12 myotubes from simvastatin toxicity; ATP luminescence, 48 h; scaled: DMSO 0, geranylgeraniol control 100; rescue of ATP level, % at 7.49 µM; 330,000 compounds, 0.78% hits; AID 602340;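 active means mean ATP rescue above about 67%, or every replicate alone reaching that limit, limit read from the data, passing the limit was not always enough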;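 further: myotubes were challenged with 10 µM simvastatin during compound exposure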
# * marks the source's active call; other numbers are inactive results; x = not tested or not shown; ! = repeats disagree.
SMILES,Cneo AK release,Efflux pump inh,SUMO Mot1 rescue,C2C12 statin
COc1cccc(NC(=O)COc2ccc(Br)c(C)c2)c1,0,0,-7,26
Cc1ccc(NC(=S)N2CCN(C(=O)C3CCCO3)CC2)c(C)c1 (stereo not given),5,0,3,100*
O=[N+]([O-])c1cccc(-c2c(-c3ccccc3)ncc3ccc(F)cc23)c1,1,0,28,121*
CCCNC(=O)N1[C@H](CNC(C)=O)[C@@H](c2ccc(-c3ccccc3)cc2)[C@@H]1CO,10,x,x,12
O=C(C[C@H]1C[C@@H]2c3cc(NC(=O)NC4CCCCC4)ccc3O[C@@H]2[C@@H](CO)O1)NCC(F)(F)F,-1,x,x,-5
C=CCN1C(=O)[C@]2(O[C@H](CCO)[C@@H]([Si](C)(C)c3ccc(OC)cc3)[C@@H]2C)c2ccccc21,3,x,x,x
C[C@H](CO)N1C[C@H](C)[C@@H](CN(C)Cc2ccc(Oc3ccccc3)cc2)Oc2ccc(NC(=O)Nc3ccc4c(c3)OCO4)cc2C1=O,101*,x,x,x
Cc1cccc(NC(=O)C2CCN(C(=O)c3ccco3)CC2)c1C,0,0,5,2
Cc1nc2nc(-c3ccccc3)nn2c(C)c1C,x,0,-8,13
Cc1noc(C)c1NC(=O)Nc1ccc2c(c1)C(=O)N([C@H](C)CO)C[C@@H](C)[C@H](CN(C)S(C)(=O)=O)OCCCC[C@@H](C)O2,103*,x,x,x
CCn1c(=O)cc(OCC(=O)Nc2ccccc2N2CCN(C)CC2)c2ccccc21,1,0,101,-3
C/C(=N\O)C(=O)OC1CC(C)CCC1C(C)C (stereo not given),-1,0,2,-1
Cc1noc(C)c1S(=O)(=O)Nc1ccc2c(c1)CC(=O)N([C@@H](C)CO)C[C@@H](C)[C@@H](CN(C)S(=O)(=O)c1cccs1)O2,106*,x,x,-1
CC1CN(Cc2cc(=O)n3ccsc3n2)CC(C)O1 (stereo not given),-3,0,278*,x
COC(=O)C(C)Sc1nc2c(c(=O)n(C)c(=O)n2C)n1CCC(C)C (stereo not given),x,0,961*,x
CC(=O)Nc1cccc(Nc2nc(-c3ccccc3F)nc3ccccc23)c1,-4,0,2,106*
Brc1ccc(OCc2ccccc2)c(CNCc2ccncc2)c1,-2,-3,262*,-24
O=C(c1cccc(F)c1)N1C[C@H]2[C@@H](c3ccccc31)[C@@H](CO)N2Cc1cocn1,100*,x,x,-22
O=C(CSc1nc(-c2ccccc2)c(-c2ccccc2)o1)Nc1nncs1,1,0,11,102*
CNC[C@@H]1Oc2ncc(C#CCN(C)C)cc2C(=O)N([C@H](C)CO)C[C@@H]1C,1,x,x,15
COC(=O)N(C)C[C@H]1OCc2cn(nn2)CCCC(=O)N([C@H](C)CO)C[C@@H]1C,100*,x,x,4
COC(=O)c1cc(N2C(=O)C3C(C2=O)C2(C)C=CC3(C)O2)ccc1Cl (stereo not given),x,0,425*,x
Cc1[nH]c2ccccc2c(=O)c1SC(F)(F)C(F)C(F)(F)F (stereo not given),-1,0,4,104*
CCOC(=O)c1ccc2c(c1)nc(SCC(=O)N1CCCCC1)n2CC,2,0,293*,-6
NS(=O)(=O)c1ccc(CCNC(=O)c2ccc(Cl)s2)cc1,2,0,0,x
SMILES,Cneo AK release,Efflux pump inh,SUMO Mot1 rescue,C2C12 statin
CC(=O)Nc1cc(-c2nn(C)c(=O)c3ccccc23)ccc1N1CCOCC1,-1,0,9,106*
CC(=O)Nc1ccc(CN(C)c2c(C)nc3ccc(C(=O)Nc4ccc(Cl)c(Cl)c4)cn23)cc1,47,x,x,-10
CCCC(=O)Nc1ccc2c(c1)OC[C@H](C)N(C(=O)c1ccccn1)C[C@@H](C)[C@H](OC)CN(C)C2=O,-1,x,x,10
O=C(COc1ccc(Cl)c(Cl)c1)NC1CCS(=O)(=O)C1 (stereo not given),2,0,28,1
Cc1ccc(S(=O)(=O)N2CC=C(C(=O)NC3CC3)CC2)cc1,-2,0,-20,-3
Cc1ccc(Cc2cnc(NC(=O)/C(C#N)=C/c3ccc(-c4ccccc4[N+](=O)[O-])o3)s2)cc1,-1,0,8,x
CCCNC(=O)N(C)C[C@@H]1Oc2cc(C#CCN(C)C)ccc2S(=O)(=O)N([C@@H](C)CO)C[C@H]1C,-1,x,x,-23
O=C(CC1C(=O)NCCN1C(=O)c1ccc([N+](=O)[O-])cc1)Nc1ccc(F)cc1 (stereo not given),-1,0,-11,101*
Cc1ccc(NS(=O)(=O)c2ccc(-c3ccc(=O)[nH]n3)o2)cc1Cl,2,0,-2,137*
CCCNC(=O)N(C)C[C@@H]1Oc2cc(C3=CCCCC3)ccc2S(=O)(=O)N([C@@H](C)CO)C[C@@H]1C,-2,x,x,95*
CCN(CC)c1ccc(/C=C/C(=O)c2ccc(Br)cc2)cc1,x,0,-2,x
C[C@H](CO)N1C[C@H](C)[C@H](CN(C)Cc2ccc(Cl)c(Cl)c2)Oc2ccc(NC(=O)CCCCCC(=O)Nc3ccccc3N)cc2CC1=O,-1,x,x,139*
Cc1ccc(S(=O)(=O)Nc2ccc3c(c2)CC(=O)N([C@@H](C)CO)C[C@@H](C)[C@H](CN(C)Cc2ccc(-c4ccccc4)cc2)O3)cc1,0,x,x,103*
Cc1cc([N+](=O)[O-])ccc1NC(=O)Cc1ccc(F)cc1,x,0,-6,x
CCC(=O)c1ccc(OCC(=O)OCC(=O)Nc2ccc3c(c2)OCCO3)cc1,0,0,-2,14
Cc1csc(NC(=O)CSc2[nH]c(=O)ncc2C)n1,-1,0,-9,-3
O=C(Nc1ccc(Br)cc1)C(c1ccccc1)c1ccccc1,2,0,801*,-2
CCC(C(=O)NC1CCCC1)N(C(=O)Cn1nnc(-c2ccc(OC)c(OC)c2)n1)c1cccc(O)c1 (stereo not given),-2,0,4,139*
C[C@H]1CCCCO[C@H](CN(C)C(=O)Nc2cccc3ccccc23)[C@@H](C)CN([C@@H](C)CO)C(=O)c2cc(NC(=O)Nc3ccc4c(c3)OCO4)ccc2O1,-2,x,x,66*
CC1CCCN(CCCOc2ccc(Cl)cc2Br)C1 (stereo not given),x,0,482*,x
CCCC(=O)Nc1ccc2c(c1)OC[C@@H](C)N(Cc1cncnc1)C[C@@H](C)[C@@H](OC)CN(C)C2=O,94*,x,x,7
CCn1c(=O)cc(OCC(=O)Nc2nc(C)cs2)c2ccccc21,-2,0,131,-17
O=C(Cn1c(=O)n(CC2CCCO2)c(=O)c2ccccc21)c1ccc(Cl)c(Cl)c1 (stereo not given),1,0,-9,80*
CCCc1cc2c(cc1NC(=O)c1ccc(C)cc1)OCO2,x,0,947,91*
C[C@@H]1CN([C@@H](C)CO)S(=O)(=O)c2ccc(C#CC(C)(C)O)cc2O[C@@H]1CN(C)C(=O)CC1CC1,-2,x,x,-4
SMILES,Cneo AK release,Efflux pump inh,SUMO Mot1 rescue,C2C12 statin
CN(C)/C=C1\N=C(c2cccnc2Oc2ccc(Cl)cc2)OC1=O,-1,0,9,115*
CCN1CCN(C(=O)CCCn2c(C)c3cnn(-c4ccccc4)c(=O)c3c2C)CC1,-2,0,332*,-2
CN(C)C(=O)C[C@@H]1CC[C@@H]2[C@H](COC[C@@H](O)CN2CC2CCCCC2)O1,-2,x,x,-34
CC(=O)NCCn1c(SCc2cc(=O)n3cc(Cl)ccc3n2)nc2ccccc2c1=O,1,0,-6,75*
Cc1noc(C)c1S(=O)(=O)Nc1ccc2c(c1)CC(=O)N([C@H](C)CO)C[C@H](C)[C@H](CN(C)Cc1ccc(Cl)c(Cl)c1)O2,-3,x,x,-2
Cc1ccccc1C(=O)NCc1nnc(SCC(=O)N2CCN(c3ccccc3)CC2)n1C,4,0,-10,101*
CCOC(=O)C1CCN(C(=O)c2ccc3c(c2)NC(=O)/C(=C\c2ccc(C)cc2)S3)CC1,3,1,-2,4
CCCc1ccc(C(O)c2ncc(-c3cccc(C)c3)[nH]2)cc1 (stereo not given),5,x,x,x

# Screening data deposited in PubChem BioAssay by several laboratories.
